Reference: ChEMBL document CHEMBL3351398, “Discovery of a Potent and Selective DGAT1 Inhibitor with a Piperidinyl-oxy-cyclohexanecarboxylic Acid Moiety” (ACS Med Chem Lett, 2014)
The source made the active and inactive calls. No cut-off for these calls is given here.

Key:
Homo sapiens [1] = test: Reduction in fasting triglyceride levels in familial chylomicronemia syndrome patient at 20 mg dosed daily; assay type: functional
Mus musculus [2] = test: Reduction in cumulative body weight gain in DGAT1 knockout mouse at 10 mg/kg, po dosed daily for 6 days; assay type: functional, organism-based; parameters: dose 10 mg/kg
In short: (§1)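 Wild-type and DGAT1 knockout mice were dosed daily at 10 mpk for six days. Cumulative body weight gain and food intake were compared with vehicle-treated groups.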

Mus musculus [3] = test: Reduction in food intake in wild type mouse at 10 mg/kg, po dosed daily for 6 days measured starting from day 3; assay type: functional, organism-based; parameters: dose 10 mg/kg
In short: (§2)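 Wild-type and DGAT1 knockout mice were dosed daily at 10 mpk for six days. Cumulative body weight gain and food intake were compared with vehicle-treated groups of the same genotype.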

Mus musculus [4] = test: Reduction in cumulative body weight gain in wild type mouse at 10 mg/kg, po dosed daily for 6 days measured starting from day 3; assay type: functional, organism-based; parameters: dose 10 mg/kg; in short: as §1
Homo sapiens [5] = species on record: Homo sapiens; test: Selectivity index, ratio of Ki for human A2A receptor to KI IC50 for human DGAT1
[6] = target: T1, Sterol O-acyltransferase 1 (Homo sapiens) (UniProt P35610); test: Inhibition of human ACAT1 at 10 uM
T1 sequence (whole entry): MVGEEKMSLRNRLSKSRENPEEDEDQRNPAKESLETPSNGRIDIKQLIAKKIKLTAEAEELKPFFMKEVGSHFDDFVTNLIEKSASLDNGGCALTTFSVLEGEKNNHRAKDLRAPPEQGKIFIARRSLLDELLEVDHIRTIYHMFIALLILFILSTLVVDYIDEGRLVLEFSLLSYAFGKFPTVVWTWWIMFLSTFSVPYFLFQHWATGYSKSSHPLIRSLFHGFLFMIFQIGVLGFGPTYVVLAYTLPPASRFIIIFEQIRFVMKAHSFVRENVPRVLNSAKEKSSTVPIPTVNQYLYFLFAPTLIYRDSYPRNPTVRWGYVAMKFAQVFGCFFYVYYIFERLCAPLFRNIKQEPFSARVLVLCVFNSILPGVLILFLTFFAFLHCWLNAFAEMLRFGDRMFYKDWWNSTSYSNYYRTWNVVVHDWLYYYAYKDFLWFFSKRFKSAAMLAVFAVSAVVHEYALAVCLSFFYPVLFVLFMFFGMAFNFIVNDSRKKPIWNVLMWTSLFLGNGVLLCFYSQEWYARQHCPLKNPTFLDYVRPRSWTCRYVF
In short: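 Human ACAT1 inhibition was tested at a single concentration of 10 μM. The value is reported as percent inhibition.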

Mus musculus [7] = test: Reduction in food intake in DGAT1 knockout mouse at 10 mg/kg, po dosed daily for 6 days; assay type: functional, organism-based; parameters: dose 10 mg/kg; in short: as §2
[8] = target: T2, Sterol O-acyltransferase 1 (Homo sapiens, UniProt P35610); test: Inhibition of human ACAT1
T2 sequence (P35610 whole entry): T1 sequence (whole entry)

Mus musculus [9] = test: Inhibition of plasma triglyceride accumulation in mouse at 10 mg/kg, po dosed 2 hrs before lipid challenge and measured at 18 hrs by lipid tolerance test; assay type: functional
In short: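 Mouse lipid tolerance test measuring plasma triglyceride excursion. Dosing was 10 mpk oral, with triglyceride reduction read at 18 h.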

[10] = target: T3, Diacylglycerol O-acyltransferase 1 (Homo sapiens, UniProt O75907); test: Inhibition of human DGAT1
T3 sequence (O75907 whole entry): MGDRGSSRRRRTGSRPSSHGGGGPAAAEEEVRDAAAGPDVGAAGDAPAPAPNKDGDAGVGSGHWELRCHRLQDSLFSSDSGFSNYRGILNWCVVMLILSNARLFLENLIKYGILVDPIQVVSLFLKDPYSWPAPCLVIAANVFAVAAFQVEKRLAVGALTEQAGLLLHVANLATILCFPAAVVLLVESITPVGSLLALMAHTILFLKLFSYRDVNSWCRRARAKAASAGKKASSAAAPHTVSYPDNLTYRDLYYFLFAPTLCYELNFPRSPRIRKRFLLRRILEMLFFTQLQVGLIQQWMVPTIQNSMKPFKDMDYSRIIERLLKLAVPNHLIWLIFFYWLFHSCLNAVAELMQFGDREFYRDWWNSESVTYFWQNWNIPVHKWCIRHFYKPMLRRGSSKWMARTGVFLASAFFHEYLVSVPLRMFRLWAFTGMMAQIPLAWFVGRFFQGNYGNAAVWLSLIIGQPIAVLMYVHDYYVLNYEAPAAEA

[11] = target: Voltage-gated inwardly rectifying potassium channel KCNH2 (Homo sapiens, UniProt Q12809); test: Displacement of radiolabeled MK499 from human ERG
Sequence of Voltage-gated inwardly rectifying potassium channel KCNH2 (Q12809 whole entry): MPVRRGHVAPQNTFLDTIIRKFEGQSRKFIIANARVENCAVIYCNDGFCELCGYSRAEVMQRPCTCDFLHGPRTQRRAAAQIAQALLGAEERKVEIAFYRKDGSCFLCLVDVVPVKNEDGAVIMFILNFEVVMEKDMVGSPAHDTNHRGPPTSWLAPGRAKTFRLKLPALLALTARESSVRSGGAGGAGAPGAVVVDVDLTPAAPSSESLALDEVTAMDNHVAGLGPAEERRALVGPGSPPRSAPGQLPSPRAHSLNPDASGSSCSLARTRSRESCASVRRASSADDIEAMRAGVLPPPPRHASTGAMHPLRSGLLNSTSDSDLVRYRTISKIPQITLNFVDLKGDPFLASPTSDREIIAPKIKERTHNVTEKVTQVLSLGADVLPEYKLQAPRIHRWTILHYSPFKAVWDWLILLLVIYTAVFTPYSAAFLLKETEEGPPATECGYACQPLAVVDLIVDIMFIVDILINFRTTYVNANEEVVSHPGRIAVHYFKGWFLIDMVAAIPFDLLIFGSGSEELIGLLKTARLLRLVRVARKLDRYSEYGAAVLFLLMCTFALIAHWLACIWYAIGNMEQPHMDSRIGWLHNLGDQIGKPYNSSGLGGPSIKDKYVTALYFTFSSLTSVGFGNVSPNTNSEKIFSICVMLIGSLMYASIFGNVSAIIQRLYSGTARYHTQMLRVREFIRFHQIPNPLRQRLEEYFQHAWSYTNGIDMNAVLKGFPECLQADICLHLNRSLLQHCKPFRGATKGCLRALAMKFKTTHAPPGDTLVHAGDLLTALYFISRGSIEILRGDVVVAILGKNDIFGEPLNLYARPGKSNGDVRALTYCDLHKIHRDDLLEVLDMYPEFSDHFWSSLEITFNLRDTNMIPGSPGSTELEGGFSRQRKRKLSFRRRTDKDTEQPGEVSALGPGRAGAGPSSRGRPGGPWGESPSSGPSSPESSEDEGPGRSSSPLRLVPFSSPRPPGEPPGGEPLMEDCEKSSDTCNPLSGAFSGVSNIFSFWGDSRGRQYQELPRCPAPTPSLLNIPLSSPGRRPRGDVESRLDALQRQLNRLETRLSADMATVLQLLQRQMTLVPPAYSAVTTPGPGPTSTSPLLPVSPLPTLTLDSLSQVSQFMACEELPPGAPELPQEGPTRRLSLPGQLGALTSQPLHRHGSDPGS
In short: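 hERG off-target activity was measured in a competitive binding assay against radiolabeled MK-499. The value is reported as Ki.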

Adenosine receptor A2a = Adenosine receptor A2a (Homo sapiens, UniProt P29274); test: Binding affinity to human A2A receptor
Sequence of Adenosine receptor A2a (P29274 whole entry): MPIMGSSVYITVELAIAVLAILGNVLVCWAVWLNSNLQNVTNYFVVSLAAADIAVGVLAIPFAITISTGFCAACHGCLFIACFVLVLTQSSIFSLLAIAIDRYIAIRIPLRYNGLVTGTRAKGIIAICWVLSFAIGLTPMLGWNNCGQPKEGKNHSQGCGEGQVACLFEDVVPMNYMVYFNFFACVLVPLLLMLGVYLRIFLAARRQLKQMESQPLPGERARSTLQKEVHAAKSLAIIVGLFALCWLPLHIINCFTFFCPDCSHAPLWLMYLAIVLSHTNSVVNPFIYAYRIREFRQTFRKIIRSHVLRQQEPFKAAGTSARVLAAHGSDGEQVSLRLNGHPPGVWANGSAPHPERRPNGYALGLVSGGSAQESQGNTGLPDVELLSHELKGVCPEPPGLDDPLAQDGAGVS
In short: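 Recombinant human A2A receptor was tested in an in-house radioligand competition binding assay. The value is reported as Ki.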

[12] = target: T4, Diacylglycerol O-acyltransferase 1 (Mus musculus, UniProt Q9Z2A7); test: Inhibition of mouse DGAT1
T4 sequence (Q9Z2A7 whole entry): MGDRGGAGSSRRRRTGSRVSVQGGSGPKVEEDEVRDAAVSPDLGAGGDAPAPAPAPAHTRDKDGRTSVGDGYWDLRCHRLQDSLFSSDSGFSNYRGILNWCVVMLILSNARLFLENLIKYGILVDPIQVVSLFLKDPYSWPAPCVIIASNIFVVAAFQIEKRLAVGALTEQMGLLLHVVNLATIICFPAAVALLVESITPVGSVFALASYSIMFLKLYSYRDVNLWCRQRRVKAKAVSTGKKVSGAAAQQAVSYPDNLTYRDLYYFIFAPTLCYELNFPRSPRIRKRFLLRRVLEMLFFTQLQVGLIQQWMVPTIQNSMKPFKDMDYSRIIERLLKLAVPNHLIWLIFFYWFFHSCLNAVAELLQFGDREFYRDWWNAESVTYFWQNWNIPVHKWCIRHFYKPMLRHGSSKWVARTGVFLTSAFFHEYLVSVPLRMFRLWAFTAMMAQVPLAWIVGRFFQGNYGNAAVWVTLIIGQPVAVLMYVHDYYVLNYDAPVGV

Rattus norvegicus = test: Inhibition of plasma triglyceride accumulation in Sprague-Dawley rat at 10 mg/kg, po dosed 2 hrs before lipid challenge and measured at 18 hrs by lipid tolerance test; assay type: functional
[13] = Solubility in PBS buffer at pH 7; assay type: physicochemical
In short: (§3)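 High-throughput solubility test in PBS buffer at pH 2 and at pH 7. Free form and salt forms (TFA, formate, ammonium) were tested separately.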

[14] = Solubility in PBS buffer at pH 2; assay type: physicochemical; in short: as §3

| SMILES | Selectivity ratio (Homo sapiens [5]) | inhibition [6] [%] | IC50 [8] [µM] | inhibition in vivo at 10 mg/kg (Mus musculus [9]) [%] | IC50 [10] [µM] | Ki [11] [µM] | Ki (Adenosine receptor A2a) [µM] | IC50 [12] [µM] | also measured |
| --- | --- | --- | --- | --- | --- | --- | --- | --- | --- |
| O=C(O)C[C@H]1CC[C@H](c2ccc(-c3ccc(Nc4ccc(C(F)(F)F)nc4)cn3)cc2)CC1 [PRADIGASTAT] |  |  |  |  |  |  |  |  | inhibition (INH) (Homo sapiens [1]): 40% |
| O=C(O)[C@H]1CC[C@H](OC2CCN(c3ccc(-c4nc5cc(C(F)(F)F)ccc5[nH]4)cn3)CC2)CC1 | > 1000 | 23 |  |  |  |  |  |  | Activity (Mus musculus [2]): inactive; Activity (Mus musculus [3]): Active; Activity (Mus musculus [4]): Active; Activity (Mus musculus [7]): inactive |
| O=C(O)[C@H]1CC[C@H](OC2CCN(c3ccc(-c4nc5cc(Cl)ccc5[nH]4)cn3)CC2)CC1 | > 1000 | 4 | > 10 | 75 | 0.0029 | 4 | 3.5 | 0.029 |  |
| CC1(C)Oc2ncnc(N)c2N=C1c1ccc([C@H]2CC[C@H](CC(=O)O)CC2)cc1 |  |  |  |  |  |  |  |  | inhibition in vivo at 10 mg/kg (Rattus norvegicus): 100% |
| O=C(O)[C@H]1CC[C@@H](OC2CCN(c3ccc(-c4nc5cc(Cl)ccc5[nH]4)cn3)CC2)CC1 |  | 13 | > 10 | 52 | 0.0022 | 15 |  | 0.011 |  |
| O=C(O)[C@H]1CC[C@H](OC2CCN(c3ccc(-c4nc5cc(F)ccc5[nH]4)cn3)CC2)CC1 |  | 5 | > 10 |  |  | > 60 | 9.7 | 0.11 |  |
| O=C(O)[C@H]1CC[C@@H](OC2CCN(c3ccc(-c4nc5cc(C(F)(F)F)ccc5[nH]4)cn3)CC2)CC1 | > 1000 | 22 | > 10 | 75 | 0.0025 | 7 | 8 | 0.008 |  |
| O=C(O)C(F)(F)F.O=C(O)[C@H]1CC[C@H](OC2CCN(c3ccc(-c4nc5cc(C(F)(F)F)ccc5[nH]4)cn3)CC2)CC1 |  |  |  |  |  |  |  |  | solubility [13]: 151 µM; solubility [14]: 130 µM |
| O=C(O)[C@H]1CC[C@@H](OC2CCN(c3ccc(-c4nc5cc(F)ccc5[nH]4)cn3)CC2)CC1 | > 1000 | -2 | > 10 | 55 | 0.0058 | 11 | > 10 | 0.026 |  |
